In the EternaBench riboswitch data:

Tested on: MS2 coat protein
Assay: apparent Kd, MS2 coat protein; higher = weaker binding; RNA-MaP array; FMN 200 µM where present
Summary of the method: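 In 100 mM Tris-HCl pH 7.5, 80 mM KCl, 4 mM MgCl2, BSA, DTT, yeast tRNA and Tween-20, SNAP-549-labelled MS2 coat protein was titrated from 0.7 or 1.5 nM, doubling to 3 µM, over designs transcribed by stalled E. coli RNA polymerase on Illumina sequencing-chip clusters. This was done first without ligand, then with ligand held constant. After green signal was normalised to red-channel RNA signal and control-cluster median Fmax, the apparent Kd was taken as the median of filtered per-cluster binding-curve fits.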

[1] = designed as: OFF switch for flavin mononucleotide, no ligand
[2] = ligand present: flavin mononucleotide, designed as: OFF switch for flavin mononucleotide
[3] = designed as: ON switch for flavin mononucleotide, no ligand
[4] = ligand present: flavin mononucleotide, designed as: ON switch for flavin mononucleotide

Sequence | apparent Kd [1] [nM] | apparent Kd [2] [nM] | apparent Kd [3] [nM] | apparent Kd [4] [nM]
CAGCCCUGAGGAUAUCCAUCCUUGUACAUGAGGAUCACCCAUGUUUUCCUCUGGGCUUUGGGAGAAGGCAGGUAUC | 74.6 | 77.1 | – | –
CAGCCCUGAGGAUAUCCCUACUUGUACAUGAGGAUCACCCAUGUCCUCCUCCGGGCUUCGGGAGAAGGCAGGUCUC | 15.8 | – | – | –
CAGCCCUGAGGAUAUCCCUCCUUGUACAUGAGGAUCACCCAUGUUCUCCUCUGGGCUUUGGGAGAAGGCAGGUCUC | 26.8 | 26.4 | – | –
CAGCGAAAGCUGAAUCUGUAGAGAGAGGAUAUACGUCAUAAGGUGCAUACAUGAGGAUCACCCAUGUAGAAGGCUCUCUACAGU | 25.3 | 603 | – | –
CAGCGAUAGCUAAAGUAUCUAUCAGAGGAUAUUUAUGAAACAUGAGGAUCACCCAUGUGAAACUGGGAGAAGGCUGAUAGAUAG | – | – | 11.9 | 5.47
CAGCGAUAGCUGAACAAUCUAUCACAGGAUAUUCAUGAAACAUGAGGAUCACCCAUGUGAAAUUGGGAGAAGGGUGAUAGAUUG | – | – | 12.7 | 5.36
CAGCGCUGUCGAGAGGAUAUGCGGUGAUGGACAUGAGGAUCACCCAUGUUAGCGAUAGUAUUACGGUAGAAGGCUCUACAGCUGC | – | – | 92.2 | 16.7
CAGCUCUGAGGAUAUCCAUCCUCCUACAUGAGGAUCACCCAUGUUUCCCUCUGGGUUUUCGGAGAAGGCAGUUUUU | 248 | 425 | – | –
CAGCUGAAAGUCAGGAUAUCUAGAGCCUCGGCUCUAGAGAAGGGACAUGAGGAUCACCCAUGUCACUCCAGCUG | 18.4 | 20 | – | –
CAGGAGAACACAGGAUAUCCGUAAAACAUGAGGAUCACCCAUGUUUGUGGCCCGCCAGGGCUGACGGAGAAGGGUGACUCGCAC | – | – | 6.69 | 5.61
CAGGGUCGUAUUCAGCCCGUCCACAUGAGGAUCACCCAUGUCAAGGAUAUAGCUUAAAAUACAAACUAGAAGGUGACGCUGGGU | 21.7 | 83.8 | – | –
CAGGUAGACUGAGGAUAUACAGACCUAGUCUAUCUAGGUCAAUUAACCACAUGAGGAUCACCCAUGUAGAAGGCAGUCUGCCUG | 15.9 | 21.4 | – | –
CAGGUAGCUACAGGAUAUACACAGCUCAGUAAACUGAGCAAAAGAACUACAUGAGGAUCACCCAUGUAGAAGGGUAGCUGCCUG | 16.8 | 18.8 | – | –
CAGGUCUGAGGAUAUCCAUCUUCAUACAUGAGGAUCACCCAUGUUUACCUUUGGGUUUUUGGAGAAGGCAGUUUUU | 188 | 243 | – | –
CAGUACAGAGGAUAUACAUGAGGAUCACCCAUGUGUUUCAGCUAGGAGACUAGCGAAAGUAGAAGGCUGUACUG | 9.57 | 25.1 | – | –
CAGUACUGAGGAUAUACAUGAGGAUCACCCAUGUGUUCCAGCUAGGAAACUAGCAAAAGUAGAAGGCAGUUCUG | 20.2 | 182 | – | –
CAGUACUGAGGAUAUACAUGAGGAUCACCCAUGUGUUCCAGCUAGGAAGCUAGCAAAAGUAGAAGGCAGUACUG | 26.2 | 276 | – | –
CAGUGCAAUGUAGGAUAUGCUCAGGAAUACUGAGCAGAAGGACAUGAGGAUCACCCAUGUAAAAUGAAAGAUAAUAAAGCACUG | 16.1 | 51 | – | –
CAUCCACAUGAGGAUCACCCAUGUGAGGAUAUGAUACUAUGUACUUCGGUACAUAGUAUCAGAAGGCACAGGUG | 120 | 37.4 | – | –
CAUCUCUAUGUAGGAUAUAGGACAACAACAGCACUAGAAGGACAUGAGGAUCACCCAUGUACACUACUCGCGUCAUCGUCUCGC | 6.01 | 6.22 | – | –
CAUGUCCUCACAGGAUAUGCACCACUUUGUGGUGCAGAAGGGUGAAUACAUGAGGAUCACCCAUGUGGACAUGAUAUAUUUAAG | – | – | 1200 | 75.4

Sequence | apparent Kd [1] [nM] | apparent Kd [2] [nM] | apparent Kd [3] [nM] | apparent Kd [4] [nM]
CAUGUCCUCACAGGAUAUGCACCACUUUGUGGUGCAGAAGGGUGAAUACAUGAGGAUCACCCAUGUGGACAUGAUAUAUUUAAU | – | – | 1140 | 72.2
CAUUAAUUCAUUAUAGUUAUUAUACAGGAUAUGUUACAUGAGGAUCACCCAUGUAUUCAUGGUAAACAGAAGGGUAAUACUAGU | 11.1 | 15.8 | – | –
CAUUCCCGUCGAGGAUAUAUUAUAUGACAACAAACACAUACAUGAGGAUCACCCAUGUCCCAUGUAUAGAAGGCGACCUGCGUC | – | – | 46.6 | 99.3
CCACGGUAUGUAGGAUAUGCAUAGCAUUGCUAUGCAGAAGGACAUGAGGAUCACCCAUGUAUGUAUUCCAUACUAAUCCCGUGA | 5.96 | 5.3 | – | –
CCACGGUAUGUAGGAUAUGCAUAGCAUUGCUAUGCAGAAGGACAUGAGGAUCACCCAUGUAUGUAUUCCAUACUAAUCCCGUGG | 5.5 | 5.69 | – | –
CCACGUCACAUAUACAUGAGGAUCACCCAUGUCAAAAGACAUGAGGAUAUGGAUCCUAAUUGGAUCCAGAAGGCAUGGACGUGG | – | – | 757 | 50.8
CCAGAUAUGUGAGGAUAUAGAGUGGAAUACACUCUAGAAGGUAUGUGAAAACAUGAGGAUCACCCAUGUGAUUGAUUAUCUGGA | – | – | 28.2 | 27.3
CCAGAUUUCACAGGAUAUAUUGAUGACAUGAGGAUCACCCAUGUACCGGCAGUAGAAGGGUGAACGCACGUGACCACGUGCGUG | – | – | 54.1 | 14.9
CCAGCGUAUGUGAGGAUAUGCUGGUCCUUGGAUCAGCAGAAGGCACAUGAGGAUCACCCAUGUGAUAACGUUGG | 59.5 | 261 | – | –
CCAGCGUGUGUGAGGAUAUGCUGGUCCUUGGAUCAGCAGAAGGCACAUGAGGAUCACCCAUGUGAGGACGUUGG | 22.4 | 94.5 | – | –
CCAGGCUGUGUGAGGAUAUGCUGGUCCUUGGAUCAGCAGAAGGCACAUGAGGAUCACCCAUGUGAAAAGCUUGG | 17.4 | 57.6 | – | –
CCAGGCUUCGAGAAGGACAUGAGGAUCACCCAUGUGCGUGUAAAACAGCCGUGAGGCUGCAUCAUGUAGGAUAUCGGAGUCUGC | 293 | 88.9 | – | –
CCAGUGUAAGGAUAUGACAAUGGUAUCUUCGGAUACCAUUGUCAGAAGGUACAUGAGGAUCACCCAUGUAACAC | 16.6 | 26.5 | – | –
CCAUCAGCGAACGAUACGAAUGGACAUGAGGAUCACCCAUGUAGAAGGACAGGAGAAUAACGGCUGUAGGAUAUACAUUUAGUG | 40.3 | 31.2 | – | –
CCAUGAACAGGAUAUCUUCCUCCGAACAUGAGGAUCACCCAUGUAACUGUGUAGCAUGACAGAGAAGGGUUUAUGG | 99.5 | 56.7 | – | –
CCAUGGCAUGUAGGAUAUGUCUGACAAAGUCAGACAGAAGGACAUGAGGAUCACCCAUGUAAACCGAAAGGAACAUAGCCAUGG | 6.54 | 7.3 | – | –
CCAUGGCAUGUAGGAUAUGUCUGACAAAGUCAGACAGAAGGACAUGAGGAUCACCCAUGUAAUGGAAAACCAAUAUAGCCAUGG | 7.62 | 11.3 | – | –
CCAUGUUAGCAGGAUAUGCAAUAAAUCUUUUAAGCAGAAGGGCUUACAUGAGGAUCACCCAUGUAUAAUUUCAA | 50.3 | 116 | – | –
CCAUUCAGAGGAUAUGCGCAUAGAUAAGACUUUGUUUCUUAACAUGAGGAUCACCCAUGUAGAAGGCUGUACCC | 24.1 | 21 | – | –
CCCAAACUUGGGCUUGGUGGUGCAUAGGAUAUCCUUGAACAUGAGGAUCACCCAUGUGCAACUGUGGAGAAGGGUGCAGGGCCU | – | – | 362 | 88.4
CCCAGAGCGUAAGGAUAUACAUGAGGAUCACCCAUGUCUACAAUAAUAGUACUAUAUGAAGUCGUGUAGAAGGUACGCGCAGGU | 41.2 | 119 | – | –
